ChEMBL document CHEMBL5649170, “Sustained microglial depletion with CSF1R inhibitor impairs parenchymal plaque development in an Alzheimer's disease model” (Nat Commun, 2019)
The source made the active and inactive calls. The rule behind the calls is not given here.

Experiments:
Mus musculus [1] = assay: Antialzheimer activity in 5XFAD mouse assessed as number of Iba positive cells per FOV in somatosensory cortex at 1200 ppm administered as rodent chow starting from 1.5 months and measured after 4 months (reference value: 192 to 604); format: functional; settings: route po, time 2.5 months, 1825 h
Mus musculus [2] = assay: Antialzheimer activity in 5XFAD mouse assessed as number of Iba positive cells per FOV in microglia at 1200 ppm administered as rodent chow for 3 days by DAPI staining based immunolabeling analysis (reference value: 119 to 154); format: functional; settings: route po, time 3 day
[3] = AUC (0 to infinity) in male rat at 1.13 mg/kg, iv administered as single dose; format: ADME, organism-based; settings: in vivo
[4] = Effect on Clec7a gene expression in 5XFAD mouse thalamus at 1200 ppm administered as rodent chow starting from 1.5 months and measured after 7 months by RNA-Seq analysis (reference value: 3.412 to 4.381 RPKM); format: functional; settings: route po, time 5.5 months, 4015 h
Method in brief: (§1)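 WT and 5xFAD mice were treated with 1200 ppm PLX5622 chow or control chow from 1.5 to 7 months of age. Brains were microdissected into cortex, hippocampus and thalamus, and RNA was extracted from tissue powder. Whole-transcriptome RNA-Seq libraries were sequenced, with n = 4 per group per region (48 samples).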

[5] = molecular target: Receptor tyrosine-protein kinase erbB-4 (Homo sapiens, UniProt Q15303); assay: Inhibition of ERBB4 (unknown origin)
[6] = molecular target: RAC-gamma serine/threonine-protein kinase (Homo sapiens, UniProt Q9Y243); assay: Inhibition of AKT3 (unknown origin)
[7] = Effect on Clec7a gene expression in wild type mouse hippocampus at 1200 ppm administered as rodent chow starting from 1.5 months and measured after 7 months by RNA-Seq analysis (reference value: 0.034 to 0.503 RPKM); format: functional; settings: route po, time 5.5 months, 4015 h; method in brief: as §1
[8] = Prevention of St8sia5 gene downregulation in 5XFAD mouse hippocampus assessed as percent change in Reads Per kilo base per Million mapped reads at 1200 ppm administered as rodent chow starting from 1.5 months and measured after 7 months by RNA-Seq analysis (reference value: 42.024 to 86.833 %); format: functional; settings: route po, time 5.5 months, 4015 h
[9] = Effect on Ctsd gene expression in 5XFAD mouse cortex at 1200 ppm administered as rodent chow starting from 1.5 months and measured after 7 months by RNA-Seq analysis (reference value: 202.122 to 327.906 RPKM); format: functional; settings: route po, time 5.5 months, 4015 h
[10] = molecular target: Leucine-rich repeat serine/threonine-protein kinase 2 (Homo sapiens, UniProt Q5S007); assay: Inhibition of LRRK2 (unknown origin)
[11] = Volume of distribution at steady state in mouse at 1.92 mg/kg, iv administered as single dose; format: ADME, organism-based; settings: in vivo, read-out: Vdss
Mus musculus [12] = assay: Antialzheimer activity in 5XFAD mouse assessed as time spent in center zone at 1200 ppm administered as rodent chow for 10 to 24 weeks by Open field test (reference value: 14.9 to 130.9 sec); format: functional; settings: route po, time 10-24 weeks
Mus musculus [13] = assay: Prevention of C1qa gene upregulation in 5XFAD mouse hippocampus at 1200 ppm administered as rodent chow starting from 1.5 months and measured after 7 months by Nanostring analysis; format: functional, tissue-based; settings: route po, time 5.5 months
[14] = molecular target: PI3-kinase p110-alpha/p85-alpha (Homo sapiens, UniProt P42336); assay: Inhibition of PIK3CA/PIK3R1 (unknown origin); format: protein-complex assay
[15] = Effect on Hexb gene expression in 5XFAD mouse thalamus at 1200 ppm administered as rodent chow starting from 1.5 months and measured after 7 months by RNA-Seq analysis (reference value: 75.322 to 93.439 RPKM); format: functional; settings: route po, time 5.5 months, 4015 h
[16] = Effect on ccl6 gene expression in wild type mouse cortex at 1200 ppm administered as rodent chow starting from 1.5 months and measured after 7 months by RNA-Seq analysis (reference value: 0.280 to 1.162 RPKM); format: functional; settings: route po, time 5.5 months, 4015 h
Mus musculus [17] = assay: Antialzheimer activity in 5XFAD mouse assessed as amyloidbeta42 level in detergent soluble cortex fraction measured per microgram protein at 1200 ppm administered as rodent chow starting from 1.5 months and measured after 4 months by ELISA (reference value: 0 to 0.063 pg); format: functional; settings: route po, time 2.5 months, 1825 h
Method in brief: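 PLX5622 at 1200 ppm in chow given to 5xFAD mice from 1.5 months to 4 or 7 months of age; cortex and thalamus homogenized in TPER (detergent-soluble), pellets re-homogenized in 70% formic acid and spun 100,000 g, 1 h, 4 °C (insoluble); protein by Bradford/Lowry; Aβ species measured by Meso Scale electrochemiluminescence immunoassay, normalized to protein; n = 7–8 per group at 7 months.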

Misshapen-like kinase 1 = Misshapen-like kinase 1 (Homo sapiens, UniProt Q8N4C8); assay: Inhibition of MINK1 (unknown origin)
[18] = molecular target: Tyrosine-protein kinase Blk (Homo sapiens, UniProt P51451); assay: Inhibition of BLK (unknown origin)
[19] = Effect on Rtn4r gene expression in wildtype mouse hippocampus assessed as percent change in Reads Per kilo base per Million mapped reads at 1200 ppm administered as rodent chow starting from 1.5 months and measured after 7 months by RNA-Seq analysis (reference value: 88.030 to 132.504 %); format: functional; settings: route po, time 5.5 months, 4015 h
Mus musculus [20] = assay: Antialzheimer activity in 5XFAD mouse assessed as number of Thio-S positive plaques per FOV in thalamus at 1200 ppm administered as rodent chow starting from 1.5 months and measured after 7 months by Thio-S staining based confocal microscopic analysis (reference value: 97 to 282); format: functional; settings: route po, time 5.5 months, 4015 h
[21] = Effect on Ctsd gene expression in wild type mouse cortex at 1200 ppm administered as rodent chow starting from 1.5 months and measured after 7 months by RNA-Seq analysis (reference value: 110.927 to 117.612 RPKM); format: functional; settings: route po, time 5.5 months, 4015 h
[22] = molecular target: Protein kinase C theta type (Homo sapiens, UniProt Q04759); assay: Inhibition of PRKCQ (unknown origin)
[23] = molecular target: Serine/threonine-protein kinase Nek6 (Homo sapiens, UniProt Q9HC98); assay: Inhibition of NEK6 (unknown origin)
[24] = molecular target: Tyrosine-protein kinase Lck (Homo sapiens, UniProt P06239); assay: Inhibition of LCK (unknown origin)
Mus musculus [25] = assay: Antialzheimer activity in 5XFAD mouse assessed as average plaque volume in thalamus at 1200 ppm administered as rodent chow starting from 1.5 months and measured after 7 months by Thio-S staining based confocal microscopic analysis (reference value: 2442.562 to 3332.739 microm3); format: functional; settings: route po, time 5.5 months, 4015 h
[26] = Drug concentration in mouse brain at 300 ppm administered as rodent chow for 14 days; format: ADME, tissue-based; settings: route po, time 14 day, read-out: Ct
[27] = Effect on C1qa gene expression in 5XFAD mouse thalamus at 1200 ppm administered as rodent chow starting from 1.5 months and measured after 7 months by RNA-Seq analysis (reference value: 36.243 to 61.660 RPKM); format: functional; settings: route po, time 5.5 months, 4015 h; method in brief: as §1
[28] = Clearance in male rat at 1.13 mg/kg, iv administered as single dose; format: ADME, organism-based; settings: in vivo
[29] = Effect on Spi1 gene expression in wild type mouse thalamus at 1200 ppm administered as rodent chow starting from 1.5 months and measured after 7 months by RNA-Seq analysis (reference value: 1.161 to 2.277 RPKM); format: functional; settings: route po, time 5.5 months, 4015 h

Chain of PI3-kinase p110-alpha/p85-alpha (P27986 whole entry): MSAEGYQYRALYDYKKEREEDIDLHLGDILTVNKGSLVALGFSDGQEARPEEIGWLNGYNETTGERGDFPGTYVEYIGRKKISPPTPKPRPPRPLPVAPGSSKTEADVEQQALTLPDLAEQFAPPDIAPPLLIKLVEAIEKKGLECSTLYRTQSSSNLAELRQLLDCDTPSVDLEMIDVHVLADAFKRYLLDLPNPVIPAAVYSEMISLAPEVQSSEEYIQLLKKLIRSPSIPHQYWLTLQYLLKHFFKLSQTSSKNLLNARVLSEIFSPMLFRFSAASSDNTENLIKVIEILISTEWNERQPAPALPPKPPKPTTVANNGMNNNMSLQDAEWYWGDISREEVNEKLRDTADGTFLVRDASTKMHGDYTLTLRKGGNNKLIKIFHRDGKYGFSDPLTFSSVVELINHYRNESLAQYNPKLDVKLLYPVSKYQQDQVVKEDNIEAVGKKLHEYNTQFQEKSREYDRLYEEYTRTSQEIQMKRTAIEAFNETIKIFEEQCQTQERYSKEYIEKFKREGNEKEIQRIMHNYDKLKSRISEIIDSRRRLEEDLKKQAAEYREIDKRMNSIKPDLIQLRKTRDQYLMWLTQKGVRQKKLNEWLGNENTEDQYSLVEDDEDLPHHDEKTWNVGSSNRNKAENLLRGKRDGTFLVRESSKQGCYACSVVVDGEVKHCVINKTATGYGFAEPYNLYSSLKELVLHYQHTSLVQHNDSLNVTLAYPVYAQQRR
Chain of PI3-kinase p110-alpha/p85-alpha (P42336 whole entry): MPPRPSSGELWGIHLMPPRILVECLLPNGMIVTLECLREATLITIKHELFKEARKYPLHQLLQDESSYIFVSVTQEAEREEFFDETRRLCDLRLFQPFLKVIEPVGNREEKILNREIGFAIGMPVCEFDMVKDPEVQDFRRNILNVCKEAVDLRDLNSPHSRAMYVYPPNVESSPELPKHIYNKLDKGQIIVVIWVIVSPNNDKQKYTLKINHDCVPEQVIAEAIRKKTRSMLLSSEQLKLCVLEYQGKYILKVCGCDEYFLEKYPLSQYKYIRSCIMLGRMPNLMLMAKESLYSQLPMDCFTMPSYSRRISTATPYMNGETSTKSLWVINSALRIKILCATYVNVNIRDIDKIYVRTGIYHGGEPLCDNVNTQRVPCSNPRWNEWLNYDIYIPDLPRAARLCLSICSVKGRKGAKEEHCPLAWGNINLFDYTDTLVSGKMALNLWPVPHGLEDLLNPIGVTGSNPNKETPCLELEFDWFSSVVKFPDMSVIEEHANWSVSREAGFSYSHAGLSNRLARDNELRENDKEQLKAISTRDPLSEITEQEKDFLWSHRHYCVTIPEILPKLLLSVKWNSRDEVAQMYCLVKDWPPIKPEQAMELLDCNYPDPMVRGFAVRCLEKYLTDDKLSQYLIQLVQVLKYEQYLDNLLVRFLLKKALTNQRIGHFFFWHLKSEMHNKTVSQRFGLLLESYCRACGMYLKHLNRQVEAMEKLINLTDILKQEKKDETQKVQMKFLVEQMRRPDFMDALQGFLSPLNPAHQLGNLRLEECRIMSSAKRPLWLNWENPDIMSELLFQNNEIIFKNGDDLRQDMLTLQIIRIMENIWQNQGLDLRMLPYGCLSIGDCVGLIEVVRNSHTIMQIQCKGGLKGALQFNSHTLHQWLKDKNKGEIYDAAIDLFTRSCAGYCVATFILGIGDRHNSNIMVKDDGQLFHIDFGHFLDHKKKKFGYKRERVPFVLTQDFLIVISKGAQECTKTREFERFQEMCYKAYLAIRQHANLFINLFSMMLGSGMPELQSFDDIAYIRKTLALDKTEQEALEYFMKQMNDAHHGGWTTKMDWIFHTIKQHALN
Chain of Tyrosine-protein kinase Lck (P06239 whole entry): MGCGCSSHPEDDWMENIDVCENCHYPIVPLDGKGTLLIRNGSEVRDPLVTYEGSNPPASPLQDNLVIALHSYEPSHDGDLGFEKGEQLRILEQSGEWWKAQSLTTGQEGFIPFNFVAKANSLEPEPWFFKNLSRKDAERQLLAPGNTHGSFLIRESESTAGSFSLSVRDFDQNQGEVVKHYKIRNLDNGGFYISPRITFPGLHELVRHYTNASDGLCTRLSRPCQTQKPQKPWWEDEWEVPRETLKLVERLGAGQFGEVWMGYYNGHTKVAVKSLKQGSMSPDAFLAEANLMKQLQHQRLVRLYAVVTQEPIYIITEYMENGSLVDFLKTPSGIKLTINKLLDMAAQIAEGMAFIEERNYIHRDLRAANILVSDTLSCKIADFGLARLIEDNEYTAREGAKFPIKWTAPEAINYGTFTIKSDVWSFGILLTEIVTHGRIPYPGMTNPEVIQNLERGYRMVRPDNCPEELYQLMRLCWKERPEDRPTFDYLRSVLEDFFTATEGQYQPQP
Chain of Receptor tyrosine-protein kinase erbB-4 (Q15303 whole entry): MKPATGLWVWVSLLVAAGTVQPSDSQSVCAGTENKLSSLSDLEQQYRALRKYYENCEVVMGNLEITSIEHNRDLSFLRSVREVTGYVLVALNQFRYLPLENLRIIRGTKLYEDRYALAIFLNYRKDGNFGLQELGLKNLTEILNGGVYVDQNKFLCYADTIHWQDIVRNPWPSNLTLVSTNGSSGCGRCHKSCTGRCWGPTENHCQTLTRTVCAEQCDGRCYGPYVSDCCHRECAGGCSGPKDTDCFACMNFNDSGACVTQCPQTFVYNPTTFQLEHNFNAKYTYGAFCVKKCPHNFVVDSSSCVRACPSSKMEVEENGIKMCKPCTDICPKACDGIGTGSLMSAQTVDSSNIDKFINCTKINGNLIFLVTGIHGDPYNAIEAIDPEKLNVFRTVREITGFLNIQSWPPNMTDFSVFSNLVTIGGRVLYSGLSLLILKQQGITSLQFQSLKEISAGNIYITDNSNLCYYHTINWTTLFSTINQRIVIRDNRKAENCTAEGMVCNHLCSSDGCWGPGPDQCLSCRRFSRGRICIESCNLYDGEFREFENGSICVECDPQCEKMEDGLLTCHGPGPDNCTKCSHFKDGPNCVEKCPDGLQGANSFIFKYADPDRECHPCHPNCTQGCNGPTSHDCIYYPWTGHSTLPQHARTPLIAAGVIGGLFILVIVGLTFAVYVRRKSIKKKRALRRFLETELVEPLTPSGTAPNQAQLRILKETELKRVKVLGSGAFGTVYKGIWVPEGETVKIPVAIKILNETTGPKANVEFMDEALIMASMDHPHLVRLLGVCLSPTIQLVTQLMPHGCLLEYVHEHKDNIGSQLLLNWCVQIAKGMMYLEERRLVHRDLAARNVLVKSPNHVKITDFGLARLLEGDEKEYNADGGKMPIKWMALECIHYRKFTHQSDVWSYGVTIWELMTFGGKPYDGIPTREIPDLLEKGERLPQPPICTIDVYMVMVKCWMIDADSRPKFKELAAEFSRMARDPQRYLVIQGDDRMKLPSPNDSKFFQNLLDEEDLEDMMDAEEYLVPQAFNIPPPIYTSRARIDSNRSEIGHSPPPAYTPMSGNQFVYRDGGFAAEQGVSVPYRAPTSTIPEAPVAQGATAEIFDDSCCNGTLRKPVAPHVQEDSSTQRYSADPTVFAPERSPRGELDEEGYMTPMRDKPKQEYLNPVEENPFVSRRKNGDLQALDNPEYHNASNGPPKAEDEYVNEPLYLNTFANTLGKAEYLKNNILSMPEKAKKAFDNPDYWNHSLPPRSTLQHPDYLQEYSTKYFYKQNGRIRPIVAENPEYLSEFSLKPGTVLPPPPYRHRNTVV
Chain of RAC-gamma serine/threonine-protein kinase (Q9Y243 whole entry): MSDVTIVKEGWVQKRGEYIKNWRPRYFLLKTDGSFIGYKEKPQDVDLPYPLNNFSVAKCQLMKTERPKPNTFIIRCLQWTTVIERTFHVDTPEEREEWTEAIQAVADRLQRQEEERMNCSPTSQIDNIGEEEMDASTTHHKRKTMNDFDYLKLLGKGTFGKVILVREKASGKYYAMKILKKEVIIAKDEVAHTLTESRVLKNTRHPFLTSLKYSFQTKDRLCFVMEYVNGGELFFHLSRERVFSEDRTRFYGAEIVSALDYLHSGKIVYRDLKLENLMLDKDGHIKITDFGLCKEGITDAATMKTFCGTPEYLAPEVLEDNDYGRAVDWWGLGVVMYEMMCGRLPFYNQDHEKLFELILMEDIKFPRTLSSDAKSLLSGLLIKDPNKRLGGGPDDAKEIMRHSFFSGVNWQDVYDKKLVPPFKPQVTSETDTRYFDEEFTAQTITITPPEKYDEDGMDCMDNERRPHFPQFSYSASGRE
Chain of Tyrosine-protein kinase Blk (P51451 whole entry): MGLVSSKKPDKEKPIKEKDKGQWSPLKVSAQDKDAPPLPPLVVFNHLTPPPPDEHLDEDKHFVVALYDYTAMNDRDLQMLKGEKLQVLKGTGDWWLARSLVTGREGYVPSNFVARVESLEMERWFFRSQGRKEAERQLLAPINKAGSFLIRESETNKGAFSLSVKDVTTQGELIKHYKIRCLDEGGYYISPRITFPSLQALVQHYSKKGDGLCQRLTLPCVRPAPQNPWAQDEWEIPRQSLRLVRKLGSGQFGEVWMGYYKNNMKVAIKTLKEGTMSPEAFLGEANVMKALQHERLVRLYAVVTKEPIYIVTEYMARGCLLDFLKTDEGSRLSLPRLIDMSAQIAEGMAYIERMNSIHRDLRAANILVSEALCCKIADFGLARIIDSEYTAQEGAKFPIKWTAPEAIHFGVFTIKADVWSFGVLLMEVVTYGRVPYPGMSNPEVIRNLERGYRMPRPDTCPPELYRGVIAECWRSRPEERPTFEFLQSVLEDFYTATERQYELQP
Chain of Serine/threonine-protein kinase Nek6 (Q9HC98 whole entry): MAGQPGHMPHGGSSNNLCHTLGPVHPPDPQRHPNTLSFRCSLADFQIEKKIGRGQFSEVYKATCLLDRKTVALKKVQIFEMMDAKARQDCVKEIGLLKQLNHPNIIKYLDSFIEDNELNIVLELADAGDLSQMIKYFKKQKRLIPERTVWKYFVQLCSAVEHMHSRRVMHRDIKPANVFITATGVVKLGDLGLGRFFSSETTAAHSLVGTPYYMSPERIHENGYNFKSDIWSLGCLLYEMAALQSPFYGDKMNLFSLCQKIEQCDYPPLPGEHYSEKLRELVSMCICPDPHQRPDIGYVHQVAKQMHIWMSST

## COc1ncc(F)cc1CNc1ccc(Cc2c[nH]c3ncc(C)cc23)c(F)n1 [PLX-5622]
Mus musculus [1]
  Activity: 0
Mus musculus [2]
  Activity: 1
[3]
  AUC(0-inf): 2630 ng·h/mL
[4]
  Activity: 0 RPKM
[5]
  IC50: > 1000 nM
[6]
  IC50: > 1000 nM
[7]
  Activity: 0.04 RPKM
[8]
  Activity: 74.641%
[9]
  Activity: 106.638 RPKM
[10]
  IC50: > 1000 nM
[11]
  Vd: 0.34 L/kg
Mus musculus [12]
  Time: 32.4 s
Mus musculus [13]
  Activity: Active
[14]
  IC50: > 1000 nM
[15]
  Activity: 10.635 RPKM
[16]
  Activity: 0 RPKM
Mus musculus [17]
  Activity: 0.006 pg
Misshapen-like kinase 1
  IC50: > 1000 nM
[18]
  IC50: > 1000 nM
[19]
  Activity: 89.887%
Mus musculus [20]
  Activity: 45
[21]
  Activity: 76.394 RPKM
[22]
  IC50: > 1000 nM
[23]
  IC50: > 1000 nM
[24]
  IC50: > 1000 nM
Mus musculus [25]
  Activity: 1488.396 um3
[26]
  concentration at 336 h: 963 ng/mL
[27]
  Activity: 0.199 RPKM
[28]
  clearance: 7.7 mL/min/kg
[29]
  Activity: 0 RPKM
